According to ChEMBL document CHEMBL5705905, “Pharmacological targeting of kinases MST1 and MST2 augments tissue repair and regeneration” (Sci Transl Med, 2016):
pIC50: −log10 of the molar value. Active and inactive are the calls of the source. The rule behind the calls is not given here.

Experiments:
[1] = system: HepG2; experiment: Inhibition of Flag-tagged MST1 Y101F/D109A mutant (unknown origin) in human HepG2 cells assessed as MOB1 phosphorylation level at 3 uM by immunoblot analysis; type: cell-based
[2] = target: Serine/threonine-protein kinase 36 (Homo sapiens) (UniProt Q9NRP7); experiment: Inhibition of STK36 (unknown origin) assessed as remaining activity at 1 uM by Kinome scan method relative to control
[3] = Acute toxicity in wild-type mouse assessed as bromodeoxyuridine positive cells at 1 mg/kg,ip administrated daily for 2 months and after 2 weeks drug withdrawal by H and E staining based immunohistochemical analysis; type: organism-based; conditions: in vivo, 1460 h
Procedure, shortened: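 Wild-type mice dosed 1 mg/kg i.p. daily for 2 months (vehicle 0.1% citric acid aqueous solution with 20% Kolliphor HS 15), or dosed and then withdrawn 2 weeks. Liver sections given H&E and IHC for CK19 and BrdU; positive cells counted, n = 3; means ± SD, Student's t test.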

[4] = target: Serine/threonine-protein kinase 32A (Homo sapiens) (UniProt Q8WU08); experiment: Inhibition of YANK1 (unknown origin) assessed as remaining activity at 1 uM by Kinome scan method relative to control
[5] = target: Interleukin-1 receptor-associated kinase 1 (Homo sapiens) (UniProt P51617); experiment: Inhibition of IRAK1 (unknown origin) assessed as remaining activity at 1 uM by Kinome scan method relative to control
Chain of Interleukin-1 receptor-associated kinase 1 (Homo sapiens) (P51617 whole entry, looked up): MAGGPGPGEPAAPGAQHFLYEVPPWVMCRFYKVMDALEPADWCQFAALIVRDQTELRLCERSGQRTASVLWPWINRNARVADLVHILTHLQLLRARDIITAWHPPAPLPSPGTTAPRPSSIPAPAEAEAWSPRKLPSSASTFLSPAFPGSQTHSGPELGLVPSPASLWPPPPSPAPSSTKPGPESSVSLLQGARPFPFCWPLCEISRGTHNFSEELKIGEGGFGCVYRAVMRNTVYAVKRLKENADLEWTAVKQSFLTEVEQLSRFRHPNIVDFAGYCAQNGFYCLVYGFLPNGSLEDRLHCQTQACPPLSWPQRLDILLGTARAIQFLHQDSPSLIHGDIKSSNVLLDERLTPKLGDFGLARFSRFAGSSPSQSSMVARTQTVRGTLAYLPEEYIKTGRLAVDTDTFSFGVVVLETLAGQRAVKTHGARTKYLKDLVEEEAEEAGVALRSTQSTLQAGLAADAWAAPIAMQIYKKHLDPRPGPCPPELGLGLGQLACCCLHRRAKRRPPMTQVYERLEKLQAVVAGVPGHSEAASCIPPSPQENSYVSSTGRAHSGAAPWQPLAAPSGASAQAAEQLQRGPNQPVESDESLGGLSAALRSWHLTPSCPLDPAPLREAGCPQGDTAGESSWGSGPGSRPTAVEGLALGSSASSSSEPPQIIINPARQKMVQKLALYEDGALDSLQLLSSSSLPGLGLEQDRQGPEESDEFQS

[6] = target: Serine/threonine-protein kinase Chk2 (Homo sapiens) (UniProt O96017); experiment: Inhibition of CHEK2 (unknown origin) assessed as remaining activity at 1 uM by Kinome scan method relative to control
Chain of Serine/threonine-protein kinase Chk2 (Homo sapiens) (O96017 whole entry): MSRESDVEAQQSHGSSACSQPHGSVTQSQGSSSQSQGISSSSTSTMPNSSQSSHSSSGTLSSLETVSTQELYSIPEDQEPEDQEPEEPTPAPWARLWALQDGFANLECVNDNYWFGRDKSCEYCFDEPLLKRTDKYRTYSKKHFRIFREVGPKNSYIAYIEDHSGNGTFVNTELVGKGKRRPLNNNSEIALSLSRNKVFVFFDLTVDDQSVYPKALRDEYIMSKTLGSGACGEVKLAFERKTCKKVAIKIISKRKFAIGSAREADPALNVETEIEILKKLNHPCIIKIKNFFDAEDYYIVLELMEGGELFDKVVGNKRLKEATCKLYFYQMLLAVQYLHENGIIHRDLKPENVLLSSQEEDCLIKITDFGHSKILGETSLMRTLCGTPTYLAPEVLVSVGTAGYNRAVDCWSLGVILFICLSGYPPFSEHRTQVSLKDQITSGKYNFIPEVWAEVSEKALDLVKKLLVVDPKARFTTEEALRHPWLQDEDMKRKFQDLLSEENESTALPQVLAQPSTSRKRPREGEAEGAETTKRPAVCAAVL
Procedure, shortened: (§1)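 Active-site-dependent competition-binding profiling (KINOMEscan) at 1 μM against a 468-kinase panel; compound supplied from a 10 mM DMSO stock. Read-out is ctrl% = (test signal − positive control signal)/(negative control signal − positive control signal) × 100. DMSO is the negative control (100%) and a control compound the positive control (0%). Lower ctrl% means tighter binding.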

[7] = target: Cyclin-dependent kinase-like 3 (Homo sapiens) (UniProt Q8IVW4); experiment: Inhibition of CDKL3 (unknown origin) assessed as remaining activity at 1 uM by Kinome scan method relative to control; procedure, shortened: as §1
[8] = target: Ephrin type-A receptor 4 (Homo sapiens) (UniProt P54764); experiment: Inhibition of EPHA4 (unknown origin) assessed as remaining activity at 1 uM by Kinome scan method relative to control
[9] = target: Serine/threonine-protein kinase OSR1 (Homo sapiens) (UniProt O95747); experiment: Inhibition of OSR1 (unknown origin) assessed as remaining activity at 1 uM by Kinome scan method relative to control
[10] = target: Serine/threonine-protein kinase SIK3 (Homo sapiens) (UniProt Q9Y2K2); experiment: Inhibition of QSK (unknown origin) assessed as remaining activity at 1 uM by Kinome scan method relative to control
Chain of Serine/threonine-protein kinase SIK3 (Homo sapiens) (Q9Y2K2 whole entry, looked up): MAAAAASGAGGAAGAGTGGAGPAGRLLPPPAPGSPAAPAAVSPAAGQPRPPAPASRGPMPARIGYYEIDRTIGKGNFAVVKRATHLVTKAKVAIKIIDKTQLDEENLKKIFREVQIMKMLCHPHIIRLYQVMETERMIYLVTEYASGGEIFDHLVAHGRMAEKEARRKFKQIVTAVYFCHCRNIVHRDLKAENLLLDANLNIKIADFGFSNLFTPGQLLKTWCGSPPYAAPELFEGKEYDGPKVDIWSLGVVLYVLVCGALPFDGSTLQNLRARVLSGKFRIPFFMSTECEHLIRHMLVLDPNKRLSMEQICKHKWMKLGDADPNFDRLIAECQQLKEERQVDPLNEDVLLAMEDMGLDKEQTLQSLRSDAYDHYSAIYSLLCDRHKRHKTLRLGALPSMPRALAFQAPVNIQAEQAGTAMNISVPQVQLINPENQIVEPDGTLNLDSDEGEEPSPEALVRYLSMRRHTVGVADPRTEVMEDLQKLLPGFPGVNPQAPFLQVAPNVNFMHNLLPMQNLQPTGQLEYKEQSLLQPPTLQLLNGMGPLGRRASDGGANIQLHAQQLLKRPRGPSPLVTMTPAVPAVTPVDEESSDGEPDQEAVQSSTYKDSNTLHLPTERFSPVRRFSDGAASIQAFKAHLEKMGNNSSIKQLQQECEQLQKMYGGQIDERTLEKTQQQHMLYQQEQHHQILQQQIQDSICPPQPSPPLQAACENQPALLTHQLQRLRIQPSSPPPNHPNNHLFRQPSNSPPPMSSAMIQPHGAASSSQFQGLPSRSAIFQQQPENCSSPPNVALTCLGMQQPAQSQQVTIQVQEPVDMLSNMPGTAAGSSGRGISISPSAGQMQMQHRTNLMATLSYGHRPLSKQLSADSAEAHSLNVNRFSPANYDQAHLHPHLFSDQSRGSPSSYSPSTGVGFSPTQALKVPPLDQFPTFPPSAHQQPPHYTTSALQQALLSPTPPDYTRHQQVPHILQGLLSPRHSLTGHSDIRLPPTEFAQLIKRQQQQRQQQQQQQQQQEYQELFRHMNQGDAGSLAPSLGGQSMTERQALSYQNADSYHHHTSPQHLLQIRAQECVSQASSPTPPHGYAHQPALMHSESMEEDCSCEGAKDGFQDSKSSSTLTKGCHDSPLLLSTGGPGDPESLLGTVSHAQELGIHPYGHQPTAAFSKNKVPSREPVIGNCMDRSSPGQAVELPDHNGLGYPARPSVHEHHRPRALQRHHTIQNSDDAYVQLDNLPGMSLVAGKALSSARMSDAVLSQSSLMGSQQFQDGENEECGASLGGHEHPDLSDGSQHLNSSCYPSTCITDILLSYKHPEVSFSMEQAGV

[11] = target: Leucine-rich repeat serine/threonine-protein kinase 2 (Homo sapiens) (UniProt Q5S007); experiment: Inhibition of LRRK2 (unknown origin) assessed as remaining activity at 1 uM by Kinome scan method relative to control
[12] = target: Dual specificity tyrosine-phosphorylation-regulated kinase 1A (Homo sapiens) (UniProt Q13627); experiment: Inhibition of DYRK1A (unknown origin) assessed as remaining activity at 1 uM by Kinome scan method relative to control
[13] = system: Tyrosine-protein kinase ABL1 (Homo sapiens), P00519 [T315I]; experiment: Inhibition of ABL1 T315I mutant (unknown origin) assessed as remaining activity at 1 uM by Kinome scan method relative to control
Procedure, shortened: (§2)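 Active-site-dependent competition-binding (KINOMEscan) panel of 468 kinases, test compound at 1 μM (from a 10 mM DMSO stock). Read-out is ctrl% = (test signal − positive control signal)/(negative control signal − positive control signal) × 100. DMSO is the negative control (100%) and a control compound is the positive control (0%). Lower ctrl% means tighter binding.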

[14] = system: Phosphatidylinositol 4,5-bisphosphate 3-kinase catalytic subunit alpha isoform (Homo sapiens), P42336 [C420R]; experiment: Inhibition of PIK3CA C420R mutant (unknown origin) assessed as remaining activity at 1 uM by Kinome scan method relative to control
Chain of Phosphatidylinositol 4,5-bisphosphate 3-kinase catalytic subunit alpha isoform (Homo sapiens), P42336 [C420R] (P42336 whole entry C420R, canonical isoform): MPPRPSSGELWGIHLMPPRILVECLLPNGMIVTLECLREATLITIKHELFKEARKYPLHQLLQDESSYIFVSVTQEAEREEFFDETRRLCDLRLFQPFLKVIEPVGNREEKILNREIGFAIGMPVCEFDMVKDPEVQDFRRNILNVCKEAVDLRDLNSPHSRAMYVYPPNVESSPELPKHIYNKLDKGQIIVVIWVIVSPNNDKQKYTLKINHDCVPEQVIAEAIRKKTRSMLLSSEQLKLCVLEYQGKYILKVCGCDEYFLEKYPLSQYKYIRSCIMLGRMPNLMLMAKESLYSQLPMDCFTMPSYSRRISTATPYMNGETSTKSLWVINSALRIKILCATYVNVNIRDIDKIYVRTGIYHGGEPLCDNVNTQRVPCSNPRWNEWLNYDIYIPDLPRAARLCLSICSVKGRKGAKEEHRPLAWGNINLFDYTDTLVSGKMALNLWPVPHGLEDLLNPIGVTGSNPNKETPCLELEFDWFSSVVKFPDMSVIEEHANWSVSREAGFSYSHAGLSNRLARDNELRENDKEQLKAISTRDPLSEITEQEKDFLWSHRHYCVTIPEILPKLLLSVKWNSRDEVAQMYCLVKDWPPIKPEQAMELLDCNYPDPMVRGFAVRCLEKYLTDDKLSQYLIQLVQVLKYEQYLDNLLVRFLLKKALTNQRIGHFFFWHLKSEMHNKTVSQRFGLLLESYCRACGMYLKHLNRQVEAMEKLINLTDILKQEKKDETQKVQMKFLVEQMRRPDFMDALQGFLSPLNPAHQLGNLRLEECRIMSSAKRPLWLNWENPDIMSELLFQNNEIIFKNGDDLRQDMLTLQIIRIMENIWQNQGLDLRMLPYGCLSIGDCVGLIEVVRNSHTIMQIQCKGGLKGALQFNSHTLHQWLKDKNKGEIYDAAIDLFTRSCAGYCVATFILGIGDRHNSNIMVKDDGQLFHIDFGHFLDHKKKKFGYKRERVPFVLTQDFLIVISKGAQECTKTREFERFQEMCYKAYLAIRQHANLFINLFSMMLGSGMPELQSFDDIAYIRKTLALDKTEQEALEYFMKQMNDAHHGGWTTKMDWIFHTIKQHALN

[15] = target: Dual specificity protein kinase CLK4 (Homo sapiens) (UniProt Q9HAZ1); experiment: Inhibition of CLK4 (unknown origin) assessed as remaining activity at 1 uM by Kinome scan method relative to control; procedure, shortened: as §1
Chain of Dual specificity protein kinase CLK4 (Homo sapiens) (Q9HAZ1 whole entry, looked up): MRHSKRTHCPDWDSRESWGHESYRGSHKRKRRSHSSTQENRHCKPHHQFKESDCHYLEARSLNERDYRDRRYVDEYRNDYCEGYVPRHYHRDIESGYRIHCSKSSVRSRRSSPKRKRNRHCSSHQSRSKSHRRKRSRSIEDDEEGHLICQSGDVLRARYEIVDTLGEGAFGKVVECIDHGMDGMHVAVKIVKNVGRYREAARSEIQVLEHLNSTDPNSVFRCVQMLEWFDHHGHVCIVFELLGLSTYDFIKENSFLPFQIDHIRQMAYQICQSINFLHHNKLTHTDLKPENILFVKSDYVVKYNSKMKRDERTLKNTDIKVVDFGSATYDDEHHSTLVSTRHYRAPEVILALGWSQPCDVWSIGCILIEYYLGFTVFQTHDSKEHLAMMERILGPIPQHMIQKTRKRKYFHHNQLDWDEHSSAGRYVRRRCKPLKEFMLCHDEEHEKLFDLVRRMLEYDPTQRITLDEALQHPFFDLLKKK

[16] = target: Serine/threonine-protein kinase MRCK beta (Homo sapiens) (UniProt Q9Y5S2); experiment: Inhibition of MRCKB (unknown origin) assessed as remaining activity at 1 uM by Kinome scan method relative to control
[17] = target: MAP/microtubule affinity-regulating kinase 4 (Homo sapiens) (UniProt Q96L34); experiment: Inhibition of MARK4 (unknown origin) assessed as remaining activity at 1 uM by Kinome scan method relative to control
[18] = target: Receptor-type tyrosine-protein kinase FLT3 (Homo sapiens) (UniProt P36888); experiment: Inhibition of FLT3-autoinnibited (unknown origin) assessed as remaining activity at 1 uM by Kinome scan method relative to control
[19] = system: Mus musculus; experiment: Protection against APAP induced liver injury in mouse assessed as continual expansion of centrilobular necrotic lesions at 1 mg/kg, ip administered at 1.5 hrs by H&E staining; type: functional, organism-based
[20] = target: STE20-like serine/threonine-protein kinase (Homo sapiens) (UniProt Q9H2G2); experiment: Inhibition of SLK (unknown origin) assessed as remaining activity at 1 uM by Kinome scan method relative to control
[21] = system: Mus musculus; experiment: Anti-colitis activity against DSS-induced mouse assessed as high number in nuclear YAP-positive cells at 1 mg/kg, ip administrated daily for 8 days by IHC staining; type: functional, organism-based; conditions: Colon, time 8.0 day
Procedure, shortened: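 Wild-type mice received oral DSS for 7 days with vehicle or 1 mg/kg daily. Colon sections were stained by IHC for YAP, BrdU and Ki67, and positive cells were quantified per animal. Means ± SD, n = 10, Student's t test.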

[22] = target: Aurora kinase A (Homo sapiens, UniProt O14965); experiment: Inhibition of AURKA (unknown origin) in presence of ATP by enzymatic assay
Chain of Aurora kinase A (O14965 whole entry): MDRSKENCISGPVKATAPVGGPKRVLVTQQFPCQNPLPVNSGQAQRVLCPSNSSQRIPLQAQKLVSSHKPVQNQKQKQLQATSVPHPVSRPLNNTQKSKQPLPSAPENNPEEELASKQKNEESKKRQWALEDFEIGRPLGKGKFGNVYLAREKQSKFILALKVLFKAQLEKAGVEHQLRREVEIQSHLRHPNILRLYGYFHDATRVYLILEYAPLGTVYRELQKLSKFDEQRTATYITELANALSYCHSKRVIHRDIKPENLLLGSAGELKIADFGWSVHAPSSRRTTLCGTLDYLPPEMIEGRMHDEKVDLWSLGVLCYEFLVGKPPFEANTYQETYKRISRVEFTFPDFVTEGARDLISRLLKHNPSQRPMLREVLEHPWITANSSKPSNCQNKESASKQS

[23] = system: Mus musculus; experiment: In vivo inhibition of MST1/2 in mouse assessed as YAP phosphorylation level at 1 mg/kg, ip administration and measured after between 1.5 to 6 hrs by immunoblot analysis; type: functional, organism-based; conditions: time 1.5-6 hrs
Procedure, shortened: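 Wild-type mice received 1 mg/kg intraperitoneally, with vehicle of 0.1% citric acid aqueous solution containing 20% Kolliphor HS 15. Livers were harvested over 0–12 h and lysates immunoblotted for p-MOB1 and p-YAP, normalized to control. Means ± SD, n = 3.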

[24] = Inhibition of recombinant His-tagged full-length MST1 Y101F/D109A mutant (unknown origin) expressing in Escherichia coli assessed as MOB1 phosphorylation level incubated for 15 min by immunoblot analysis; set-up: species or system Homo sapiens
[25] = target: Aurora kinase B (Homo sapiens, UniProt Q96GD4); experiment: Inhibition of AURKB (unknown origin) assessed as remaining activity at 1 uM by Kinome scan method relative to control; procedure, shortened: as §2
Chain of Aurora kinase B (Q96GD4 whole entry): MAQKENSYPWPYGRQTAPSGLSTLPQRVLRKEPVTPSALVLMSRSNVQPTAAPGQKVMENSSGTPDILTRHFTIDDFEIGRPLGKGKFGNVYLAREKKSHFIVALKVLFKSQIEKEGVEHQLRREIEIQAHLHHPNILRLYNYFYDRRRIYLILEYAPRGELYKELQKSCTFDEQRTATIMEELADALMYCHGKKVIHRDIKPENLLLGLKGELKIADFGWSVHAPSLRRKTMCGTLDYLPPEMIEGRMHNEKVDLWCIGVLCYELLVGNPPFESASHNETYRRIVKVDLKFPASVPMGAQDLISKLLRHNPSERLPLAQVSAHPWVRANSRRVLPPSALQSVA

[26] = target: Mast/stem cell growth factor receptor Kit (Homo sapiens) (UniProt P10721); experiment: Inhibition of KIT (unknown origin) assessed as remaining activity at 1 uM by Kinome scan method relative to control

CN1C(=O)c2sccc2N(C)c2nc(Nc3ccc(S(N)(=O)=O)cc3)ncc21
inhibition [1]: Active
Activity [2]: 100%
Activity [3]: Non-Toxic
Activity [4]: 100%
Activity [5]: 51%
Activity [6]: 100%
Activity [7]: 91%
Activity [8]: 100%
Activity [9]: 81%
Activity [10]: 87%
Activity [11]: 37%
Activity [12]: 81%
Activity [13]: 15%
Activity [14]: 96%
Activity [15]: 100%
Activity [16]: 100%
Activity [17]: 100%
Activity [18]: 100%
Activity [19]: Active
Activity [20]: 100%
Activity [21]: Active
pIC50 [22]: 7.71
inhibition [23]: Active
pIC50 [24]: 5.86
Activity [25]: 3.4%
Activity [26]: 100%
